{"source": "paper PMC10013843", "about": "(Molecular psychiatry, 2022)", "key": {"[1]": {"molecular_target": "delta-opioid receptor (DOR; OPRD1) (Homo sapiens, UniProt P41143)", "sequence (P41143 whole entry)": "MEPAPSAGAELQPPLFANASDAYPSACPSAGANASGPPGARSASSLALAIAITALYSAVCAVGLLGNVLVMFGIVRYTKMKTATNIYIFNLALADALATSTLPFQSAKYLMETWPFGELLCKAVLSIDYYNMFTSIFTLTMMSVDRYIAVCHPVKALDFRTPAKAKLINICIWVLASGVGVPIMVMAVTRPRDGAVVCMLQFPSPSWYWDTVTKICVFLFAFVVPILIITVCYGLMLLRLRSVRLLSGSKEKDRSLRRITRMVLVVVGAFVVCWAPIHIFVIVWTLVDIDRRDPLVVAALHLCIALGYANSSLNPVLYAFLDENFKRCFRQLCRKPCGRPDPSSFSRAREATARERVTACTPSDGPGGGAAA", "experiment": "cAMP BRET", "format": "cell-based", "conditions": "HEK-293 cells, up to a concentration of 1 mM", "method_in_brief": "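HEK-293 cells (DMEM, 10% FBS, 37°C/5% CO2) were PEI-transfected with 5 μg untagged MOR, KOR or DOR plus 5 μg CAMYEL cAMP biosensor and used 48 h later. Cells were suspended in DPBS with 100 μM metabisulfite and 5.5 mM glucose and kept 45 min in the dark. Forskolin (10 μM) was added for 5 min, then coelenterazine H (5 μM) for 5 min, then compound. BRET (535/475 nm) was read 5 min later, forskolin-only background subtracted, and expressed as % of each receptor's maximum. Triplicates; 3–6 experiments for EC50/Emax.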"}, ">30,000 proteins": {"system": ">30,000 proteins", "experiment": "Collective screening and target deconvolution", "format": "binding"}, "NMDAR": {"system": "NMDAR", "conditions": "cited from earlier work"}, "mice [2]": {"system": "mice", "conditions": "cited from earlier work"}, "opioid receptors": {"system": "opioid receptors", "conditions": "not tested experimentally; cited from earlier work"}, "mice [3]": {"system": "mice", "experiment": "Forced swimming test", "format": "in vivo, mouse", "conditions": "24 hours after", "method_in_brief": "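Male CD-1 mice (35–40 g, n = 8/condition) received a single IP dose of test compound (1, 3 or 10 mg/kg) or saline 24 h before a 6-min swim under 800 lux. Cylinders were 30 cm high × 20 cm diameter, holding 15 cm of water at 23 ± 1°C. A blinded observer scored immobility from video over the last 4 min.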"}, "rats [4]": {"system": "rats", "experiment": "[^18F]-FDG PET brain metabolic mapping", "format": "in vivo, rat", "conditions": "10 mg/kg i.v. infusion in 40 min", "method_in_brief": "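Rats were handling- and arena-habituated and fasted 16 h. Awake in an open field, they received a continuous IV infusion of buffered saline (n = 4) or test compound (10 mg/kg over 40 min, n = 5). Ten min after infusion start, [18F]-FDG (13 MBq) was given IP. Rats were anesthetized 30 min later and brains PET-scanned. SUVR images used whole brain as reference, analysed voxel-wise and by atlas-based ROIs.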"}, "[^14C]-": {"experiment": "[^14C]-", "format": "in vivo, rat", "conditions": "for % of the total radioactivity exposure through 72 hours: plasma; for plasma exposure AUC 0–72h: [^14C]-(2R,6R)-HNK 10 mg/kg i.v.", "method_in_brief": "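Male and female rats received a single bolus IV dose of 14C-labelled test compound (10 mg/kg). Blood and plasma radioactivity was followed from 15 min to 120 h in males and to 72 h in females. […] Whole-body autoradiograms were taken at 30 min and 4 h.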"}, "[5]": {"conditions": "after administration of antidepressant-like doses; cited from earlier work"}, "[6]": {"conditions": "after i.p. injection of antidepressant-relevant doses in mice; cited from earlier work"}, "[7]": {"molecular_target": "Neurokinin receptor (NK1) (Homo sapiens, UniProt P25103)", "sequence (P25103 whole entry)": "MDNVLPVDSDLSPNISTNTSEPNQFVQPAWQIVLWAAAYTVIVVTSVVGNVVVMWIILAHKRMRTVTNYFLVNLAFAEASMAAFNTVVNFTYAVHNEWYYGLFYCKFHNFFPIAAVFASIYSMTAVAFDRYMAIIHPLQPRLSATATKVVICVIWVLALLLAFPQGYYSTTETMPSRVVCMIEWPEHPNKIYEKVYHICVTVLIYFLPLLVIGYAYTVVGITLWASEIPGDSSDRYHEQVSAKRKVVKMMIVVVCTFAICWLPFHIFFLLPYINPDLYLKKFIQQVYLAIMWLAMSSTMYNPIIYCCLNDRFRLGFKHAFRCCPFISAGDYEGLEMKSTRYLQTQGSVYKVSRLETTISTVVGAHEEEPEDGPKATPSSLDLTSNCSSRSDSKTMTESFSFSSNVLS", "experiment": "Receptor and enzyme competitive screen", "format": "binding", "conditions": "10 μM", "method_in_brief": "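In an outsourced panel, membranes from stable cell lines expressing each receptor or enzyme were incubated with the target's radioligand, with or without test compound at 100 nM or 10 μM. A reference compound ran concurrently, and a specific agonist or antagonist defined nonspecific binding. Bound ligand was collected by vacuum filtration through presoaked glass-fibre filters, washed with ice-cold buffer and counted by scintillation.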"}, "rats [8]": {"system": "rats", "experiment": "Heroin self-administration and substitution", "format": "in vivo, rat", "conditions": "0.5 mg/kg/inf IV"}, "rats [9]": {"system": "rats", "conditions": "i.v. doses up to 160 mg/kg; cited from earlier work"}, "rats [10]": {"system": "rats", "experiment": "Intravenous self-administration", "format": "in vivo, rat", "method_in_brief": "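Male rats had jugular catheters placed under isoflurane and recovered 6–8 days. They were food-restricted (18–20 g/day) on a reverse 12-h cycle. For training (n = 14), rats self-administered test compound at 0.5 mg/kg/infusion IV, FR1 with 20-s timeout, for 16 days. For dose-response (n = 8/condition), unit doses of 0.125, 0.25, 0.5 or 1.0 mg/kg/infusion were given in randomized sequence, 1 h/day for 8 days. Read-out was infusions earned.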"}, "[11]": {"molecular_target": "estrogen receptor alpha (ERα) (Homo sapiens, UniProt P03372)", "sequence (P03372 whole entry)": "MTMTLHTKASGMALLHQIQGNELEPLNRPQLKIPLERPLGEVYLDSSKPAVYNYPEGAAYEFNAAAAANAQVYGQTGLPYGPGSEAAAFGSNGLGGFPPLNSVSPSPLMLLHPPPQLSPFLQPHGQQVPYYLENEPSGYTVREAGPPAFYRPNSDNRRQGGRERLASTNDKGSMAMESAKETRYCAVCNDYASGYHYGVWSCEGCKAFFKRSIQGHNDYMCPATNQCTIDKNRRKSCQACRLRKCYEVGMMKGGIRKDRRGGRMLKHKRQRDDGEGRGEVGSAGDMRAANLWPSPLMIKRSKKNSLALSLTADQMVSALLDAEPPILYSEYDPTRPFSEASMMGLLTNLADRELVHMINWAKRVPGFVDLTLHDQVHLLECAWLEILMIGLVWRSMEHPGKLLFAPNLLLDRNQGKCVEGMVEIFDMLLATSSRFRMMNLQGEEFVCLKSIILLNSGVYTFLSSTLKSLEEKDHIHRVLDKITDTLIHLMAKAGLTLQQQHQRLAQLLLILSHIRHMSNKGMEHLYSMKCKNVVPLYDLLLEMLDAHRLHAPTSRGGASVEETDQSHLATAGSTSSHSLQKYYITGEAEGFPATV", "experiment": "Screening and target deconvolution experiments", "format": "binding"}, "HCN1 channel": {"molecular_target": "T1, HCN1 channel (Homo sapiens, UniProt O60741)", "T1 sequence (O60741 1-890)": "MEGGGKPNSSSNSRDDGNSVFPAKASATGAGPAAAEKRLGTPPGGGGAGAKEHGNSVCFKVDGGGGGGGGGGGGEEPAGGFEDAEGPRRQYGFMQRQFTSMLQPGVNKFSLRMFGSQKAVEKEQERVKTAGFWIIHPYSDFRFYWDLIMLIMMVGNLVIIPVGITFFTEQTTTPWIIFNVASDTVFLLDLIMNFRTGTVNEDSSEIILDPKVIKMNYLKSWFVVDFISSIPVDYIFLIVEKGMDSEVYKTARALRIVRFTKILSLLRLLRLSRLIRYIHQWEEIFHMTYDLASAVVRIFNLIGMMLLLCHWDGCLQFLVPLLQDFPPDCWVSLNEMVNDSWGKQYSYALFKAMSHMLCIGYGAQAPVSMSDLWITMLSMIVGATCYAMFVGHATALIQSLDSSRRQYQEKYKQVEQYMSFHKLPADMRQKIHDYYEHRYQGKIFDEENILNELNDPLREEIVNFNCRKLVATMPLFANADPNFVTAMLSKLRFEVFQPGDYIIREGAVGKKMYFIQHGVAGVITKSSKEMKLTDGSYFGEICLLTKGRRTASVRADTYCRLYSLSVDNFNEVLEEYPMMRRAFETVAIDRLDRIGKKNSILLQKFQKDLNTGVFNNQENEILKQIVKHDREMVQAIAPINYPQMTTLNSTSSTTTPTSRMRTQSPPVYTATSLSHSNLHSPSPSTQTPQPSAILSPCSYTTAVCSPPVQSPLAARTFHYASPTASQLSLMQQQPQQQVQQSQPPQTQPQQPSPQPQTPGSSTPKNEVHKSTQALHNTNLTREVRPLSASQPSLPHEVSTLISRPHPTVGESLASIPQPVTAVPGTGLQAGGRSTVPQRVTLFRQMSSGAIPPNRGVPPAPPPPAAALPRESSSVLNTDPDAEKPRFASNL", "experiment": "HCN1 channel functional interaction", "format": "biochemical"}}}
{"smiles": "N[C@@]1(c2ccccc2Cl)CCC[C@@H](O)C1=O", "note": "[(2R,6R)-HNK, (2R,6R)-hydroxynorketamine]", "values": [{"measurement": "cAMP response (inhibition of cAMP accumulation)", "setting": "[1]", "value": "did not induce any cAMP response"}, {"measurement": "direct protein interactions, all screens together", "setting": ">30,000 proteins", "value": "failed to identify any (2R,6R)-HNK-protein interactions"}, {"measurement": "effect on NMDAR function", "setting": "NMDAR; 10 μM, cultured hippocampal neurons", "value": "no effect"}, {"measurement": "reduction in synaptic NMDAR currents", "setting": "NMDAR; 50 μM", "value": "~ 40%"}, {"measurement": "pain reduction after naloxone pretreatment", "setting": "mice [2]", "value": "not blocked by naloxone pretreatment"}, {"measurement": "affinity for opioid receptors by computational modeling", "setting": "opioid receptors", "value": "high (i.e. in the nanomolar range) affinity"}, {"measurement": "immobility time in forced swimming test, difference from vehicle", "setting": "mice [3]; 1 mg/kg IP", "value": "but not 1 mg/kg"}, {"measurement": "immobility time in forced swimming test", "setting": "mice [3]; 3 or 10 mg/kg IP, single administration", "value": "reduced immobility time"}, {"measurement": "metabolic activity in the PFC", "setting": "rats [4]", "value": "did not see any metabolic activity"}, {"measurement": "regional metabolic connectivity profile", "setting": "rats [4]", "value": "closely resembled the saline condition"}, {"measurement": "brain metabolic activity ([^18F]-FDG uptake), voxel-wise analysis", "setting": "rats [4]; insula, nucleus accumbens, globus pallidus, thalamus, cortices, cerebellum", "value": "mild but significant increase"}, {"measurement": "FDG uptake in the nucleus accumbens, ROI-based", "setting": "rats [4]; vs saline", "value": "~ 10 % increase"}, {"measurement": "% of the total radioactivity exposure through 72 hours", "setting": "[^14C]-; female rats", "value": 26.7, "unit": "%"}, {"measurement": "plasma exposure AUC 0–72h", "setting": "[^14C]-; female rats", "value": 7090, "unit": "ng eq·h/g"}, {"measurement": "% of the total radioactivity exposure through 72 hours", "setting": "[^14C]-; male rats", "value": 21.6, "unit": "%"}, {"measurement": "plasma exposure AUC 0–72h", "setting": "[^14C]-; male rats", "value": 5330, "unit": "ng eq·h/g"}, {"measurement": "concentration achieved in the brain", "setting": "[5]", "value": "~ 10 μM"}, {"measurement": "maximum extracellular concentration in the hippocampus", "setting": "[6]", "value": "~ 8 μM"}, {"measurement": "binding of Substance P to NK1 in screen", "setting": "[7]", "value": "increases binding of Substance P"}, {"measurement": "pressing on first session after heroin substitution", "setting": "rats [8]", "value": "pressed significantly more"}, {"measurement": "self-administration on successive sessions after heroin substitution", "setting": "rats [8]", "value": "rapid extinction of self-administration"}, {"measurement": "NMDAR-associated neurotoxicity", "setting": "rats [9]", "value": "does not produce NMDAR-associated neurotoxicity"}, {"measurement": "self-administration training", "setting": "rats [10]; male rats, 0.5 mg/kg/inf IV, FR1, 20-s timeout, 16 days", "value": "not a reliable reinforcer"}, {"measurement": "self-administration dose-response", "setting": "rats [10]; rats, unit doses 0.125, 0.25, or 1 mg/kg/inf", "value": "did not respond"}, {"measurement": "interaction with ERα", "setting": "[11]", "value": "failed to interact"}, {"measurement": "interaction with the HCN1 channel", "setting": "HCN1 channel", "value": "neither (2R,6R)-HNK nor ketamine interacted"}]}
